Compounds with a hit are over-represented: about 2.6% of the library has one in this group of screens.
RAD54 inh – blocks human RAD54 Holliday junction branch migration; Q92698; FAM/BHQ fluorescence; inhibition, % at 10.4 µM; hit rate 0.14% among 360,000; AID 602329;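 active = mean normalized replicate activity at least 40 and at least half of replicates scoring 40 or more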;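 also: 0% = median of neutral control wells and 100% = median of positive control wells; inhibitors cause a drop in the FAM fluorescence signal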
E-sel inducer – E-selectin induction on HUVECs. P16581. HUVEC E-selectin immunofluorescence imaging; normalized: neutral wells 0, TNF-alpha wells 100. activation, % at 7.58 µM. hit rate 0.37% among 260,000. AID 686992;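 active = mean E-selectin-positive cell signal at least 10% of the positive control, reached in at least 60% of replicates, without over 20% cell loss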
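material = human umbilical vein endothelial cells (HUVEC), E-selectin induction | quantity = 3,000 cells/well | medium = EGM-2 growth medium on 0.1% gelatin-coated wells | technique = immunofluorescence imaging | read-out basis = % PE-positive cells | control set = TNF-alpha positive control, DMSO neutral control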
Ecoli rRNA inh – inhibitors of bacterial rRNA selective over humanized ribosomes; E. coli WT GFP vs humanized-ribosome RFP mutants, fluorescence, 24 h; hits give low values; DMSO median 0, no signal -100; hit rate 1.6% among 350,000; GFP signal change (wild-type ribosome), % (concentration not given with the values);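 active = significant combined selectivity score with lowered wild-type GFP, culture density cut under 30%, mutant RFP and density less affected; inactive = any of these conditions unmet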
AF4-AF9 inh – MLL-AF4/AF9 protein interaction inhibition | hit rate 0.47% among 350,000 | P42568 | inhibition, % at 10 µM | AlphaScreen, biotin-AF4 peptide binding to FLAG-AF9;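 active = every replicate reaching a set inhibition limit, whatever the replicate mean, cut at about 25% in these data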;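 also: 0% = plate neutral control median and 100% = total signal loss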
Target sequence (P42568 whole entry, looked up): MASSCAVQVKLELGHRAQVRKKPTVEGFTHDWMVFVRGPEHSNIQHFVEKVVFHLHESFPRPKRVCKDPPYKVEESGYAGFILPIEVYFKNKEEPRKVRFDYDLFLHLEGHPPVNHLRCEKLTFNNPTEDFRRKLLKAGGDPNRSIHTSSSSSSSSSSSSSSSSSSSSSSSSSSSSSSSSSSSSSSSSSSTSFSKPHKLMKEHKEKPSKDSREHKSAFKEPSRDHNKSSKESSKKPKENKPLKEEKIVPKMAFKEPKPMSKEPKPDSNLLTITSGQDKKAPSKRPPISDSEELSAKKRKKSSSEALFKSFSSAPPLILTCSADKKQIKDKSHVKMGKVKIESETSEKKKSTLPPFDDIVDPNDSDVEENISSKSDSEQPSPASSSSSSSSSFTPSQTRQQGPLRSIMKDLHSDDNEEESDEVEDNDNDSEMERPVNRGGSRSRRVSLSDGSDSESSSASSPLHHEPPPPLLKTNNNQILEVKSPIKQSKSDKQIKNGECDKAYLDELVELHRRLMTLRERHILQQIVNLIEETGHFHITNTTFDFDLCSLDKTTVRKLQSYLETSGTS
RAD52 anneal inh – blocks human RAD52 DNA annealing; recombinant RAD52 DNA annealing, FRET fluorescence; inhibition, % at 18.7 µM; hit rate 0.46% among 360,000; AID 651710;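 active = every replicate showing at least 50% inhibition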
INS-1E GSIS act – primary screen for activators of insulin secretion dependent on glucose, INS-1E cells, GLuc reporter luminescence; INS-1E GLuc reporter insulin secretion, 2-3 h; activation, % at 16.6 µM; hit rate 0.61% among 370,000; AID 743287;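 active = lowest replicate activation of at least 40%, so every replicate reaches that level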;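 also: 0% = median of neutral control wells and 100% = median of IBMX positive control wells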
Active calls of the source: *; / = no result given; ! = not active in a repeat.

SMILES	RAD54 inh	E-sel inducer	Ecoli rRNA inh	AF4-AF9 inh	RAD52 anneal inh	INS-1E GSIS act
CCOC(=O)C1(CC2CCCCO2)CCN(Cc2nc(C(C)C)cs2)CC1 (centres undefined)	/	0.3	-29.4*	2.4	-15.7	-27.4
Cc1nc(C)c(-c2ccc(SCC(=O)Nc3ccc(C)c(Cl)c3)nn2)s1	15.3	-0.1	12.7	0.1	-26.5	40.6*
CCCCCCn1c(-c2cccs2)n[nH]c1=S	-1.6	/	-56.3	-3.6	-6.8	45.8*
C=CCOc1cccc(C2C(C(=O)c3ccco3)=C(O)C(=O)N2Cc2cccnc2)c1 (centres undefined)	-14.5	33.1*	-0.2	2.1	2.8	1.2
CCOC(=O)c1c(-c2ccc(C)o2)csc1NC(=O)COC(=O)c1ccc(NC(N)=O)cc1	1.0	/	/	/	/	49.6*
Cc1csc2nc3cc(C(N)=O)ccc3c(=O)n12	-6.9	0.4	2.5	54.5*	-11.0	39.3
C[C@@H]1CCCCO[C@H](CN(C)C(=O)c2ccncc2)[C@H](C)CN([C@H](C)CO)C(=O)c2cc(NC(=O)C3CCCCC3)ccc2O1	5.6	-0.1	1.4	-2.8	9.5	8.7
COc1cc2[nH]c(=S)nc(NC3CCCCCC3)c2cc1OC	/	/	-39.0	3.7	57.9*	-6.0
N#Cc1c(-c2ccco2)ccn(Cc2cccc(F)c2)c1=O	10.3	2.8	-16.9*	-1.9	-65.5	8.7
CNc1ccccc1C(C)(C)c1cc(-c2cccc(Br)c2)no1	-8.8	83.6*	-21.9	3.1	-27.8	-19.5
CC(C)NC(=O)N(C)C[C@@H]1OCCCC[C@H](C)Oc2ccc(NC(=O)Nc3cccc4ccccc34)cc2C(=O)N([C@H](C)CO)C[C@@H]1C	/	/	0.2	-2.6	21.6	9.0
COc1cccc(/C=N/Nc2ncnc3c2[nH]c2ccc(C)cc23)c1OC	/	1.0	-1.4	0.8	-15.6	-5.3
COc1ccc(CCNc2nc(=S)[nH]c3cc(OC)c(OC)cc23)cc1OC	/	/	-0.3	-3.1	5.5	8.2
CCCC(=O)c1c(NCCO)cc(C)oc1=O	/	0.0	0.0	-8.7	-5.7	14.1
Nc1ccc(N=Nc2ccc(O)cc2)c(N)n1	/	-1.2	-15.5*	7.5	-7.3	-15.8
CO[C@@H](CN(C)C(=O)c1ccccc1F)[C@H](C)CN([C@@H](C)CO)S(=O)(=O)c1ccccc1	4.3	-0.2	-0.1	-24.8	-4.4	4.5
COc1cccc(NC(=S)NC(=O)c2cncc(Br)c2)c1	7.0	2.3	-24.3*	-1.5	-30.9	9.7
CCC(CO)Oc1cc(NC(=O)c2ccc(OC)cc2)c2ncn(C(C)C)c2c1 (centres undefined)	-18.6	0.1	-20.1*	1.1	-2.3	/
Cc1nc(NCc2ccc3c(c2)OCO3)c2nnn(Cc3ccccc3)c2n1	-4.7	/	/	/	/	50.1*
C[C@H]1CN([C@@H](C)CO)C(=O)c2cc(C3=CCCCC3)cnc2O[C@H]1CN(C)C(=O)Nc1ccccc1	1.7	-0.4	3.7	-1.4	4.1	-23.5
COc1ccc2c3c([nH]c2c1)[C@H](CO)NCC31CCN(C(=O)Nc2ccc(F)cc2F)CC1	/	0.1	3.3	15.0	76.2*	4.5
C[C@H]1CCCCO[C@H](CN(C)CC2CCCCC2)[C@@H](C)CN([C@@H](C)CO)C(=O)c2cc(NC(=O)Cc3ccccc3)ccc2O1	3.9	0.3	3.2	1.3	1.5	-8.4
Cc1ccc(-c2ccc(C3[C@@H]4CN(Cc5cccnc5)C[C@H]3N4)cc2)cc1 (some centres undefined)	/	0.0	-3.0	16.7	53.3*!	-20.2
Cc1ccc(S(=O)(=O)N(C)C[C@@H]2OCCCC[C@H](C)Oc3ccc(NS(C)(=O)=O)cc3C(=O)N([C@H](C)CO)C[C@H]2C)cc1	1.1	1.4	-1.1	1.0	15.0	1.5
Cc1cc2ccccc2cc1C(=O)c1ccccc1	-2.7	-0.2	-2.1	-2.5	-6.1	-7.2
SMILES	RAD54 inh	E-sel inducer	Ecoli rRNA inh	AF4-AF9 inh	RAD52 anneal inh	INS-1E GSIS act
CC=Cc1ccc2n(c1=O)C[C@H]1[C@H](CO)[C@@H](C(=O)NCc3ccncn3)N(C(=O)NC3CCCC3)[C@@H]21 (mixture of isomers)	-4.8	-0.1	2.2	-2.8	/	3.3
COc1cc(/C=C/c2cc(C(=O)O)c3ccccc3n2)ccc1OC(F)F	/	-0.1	-25.9*	6.3	-17.0	-6.3
CS/C(=N\S(=O)(=O)c1cccs1)Nc1ccc(Br)cc1F	-0.8	-0.2	-23.2	-3.4	-15.8	-5.5
C=CCNC(=O)CSc1nc2cc(C(=O)OCC)ccc2n1CC	3.0	/	-42.8*	-38.1	-5.5	1.8
COc1ccc(OCC(=O)NCCC2=CCCCC2)c([N+](=O)[O-])c1	/	/	/	-4.9	7.9	2.6
Cc1ccc(S(=O)(=O)c2ccc([N+](=O)[O-])cn2)cc1	14.2	-0.3	23.6	-5.8	-3.4	45.4*
CCCCN(CC)CCNC(=O)c1cc2c(=O)n(C)c3ccccc3c2s1	32.6	/	-6.1	-3.2	18.8	-3.7
COc1ccc(-c2nc(CN3CCCCC3c3nccn3C)c(C)o2)c(C)c1C (centres undefined)	-2.4	-0.1	-33.5*	13.7	-36.6	-41.8
Cc1nn(-c2ccccc2)c(C)c1N	4.5	/	12.7	4.5	-3.5	-1.3
CCOC(=O)[C@]12CCCC=C1N(Cc1ccccc1)C(=O)[C@H](CC(=O)NCCc1ccccc1OC)C2	/	-0.2	-20.9*	2.8	-6.5	11.2
Cn1cnnc1SCC(=O)Nc1ccc2nc(SCc3ccccc3F)sc2c1	2.5	/	-23.2*	2.0	-25.3	-2.1
COc1ccc(N2CCN(C(=O)c3ccc(SC)cc3OC)CC2)cc1	/	/	-2.0	4.7	-3.5	-18.2
COc1cccc(NC(=O)N(C)C[C@@H]2Oc3ncc(C#Cc4ccc(F)cc4)cc3C(=O)N([C@H](C)CO)C[C@H]2C)c1	-15.7	-0.7	-7.0	-3.3	-13.8	-25.7
CS/C(=N\S(=O)(=O)c1cccs1)Nc1ccc(Cl)cc1	/	-3.2	-29.8*	4.1	-18.6	-28.8
CCN1CCN(Cc2ccc(NC(=O)c3ccc(C)c(NC(=O)c4ccnnc4)c3)cc2C(F)(F)F)CC1	-6.2	0.0	4.4	0.8	-16.1	-6.3
NC1=NC[C@H](Cc2ccccc2)N1CCCCC1CCCCC1	26.0	/	-55.6	4.5	-81.9	469.5*
O=C(C[C@@H]1CC[C@H]2[C@@H](COC[C@@H](O)CN2C(=O)c2ccc(F)cc2)O1)Nc1nccs1	-5.2	0.1	1.3	-0.6	-1.6	2.3
CCCCCCn1c(SCCCC)nc2c1c(=O)[nH]c(=O)n2C	-6.5	/	/	/	/	/
